Test results reported in article PMC12502093 (RSC Advances, 2025).
In brackets after ≈: the same amount, converted by molar mass.

Legend:
[1] = test system: C. albicans ATCC 10231; test: Agar well diffusion test; type: cell-based; conditions: AWDT; for Zone of inhibition, inhibition scale: C. albicans ATCC 10231; for Zone of inhibition: C. albicans ATCC 10231, average of triplicate
[2] = test system: A. flavus isolate; test: Agar well diffusion test; type: cell-based; conditions: AWDT; for Zone of inhibition: average of triplicate
In short: (§1)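 Agar well diffusion. Test compounds were placed in wells on agar inoculated with the reference strain or isolate. After incubation, inhibition zone diameters were measured in mm with a caliper. Runs were in triplicate and the zone averaged. Scale: 0 = no inhibition; 0–6 mm (−); 7–11 mm (+); 12–14 mm (++); 15–17 mm (+++).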

[3] = test system: JAK2; test: qRT-PCR gene expression in MCF7 cells: JAK2; type: cell-based, human; conditions: compound at IC50, 48 h, relative to β-Actin, vs control
In short: (§2)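 MCF7 cells (3 × 10^4 per well) were treated 48 h with test compound. Total RNA was column-extracted and reverse-transcribed to first-strand cDNA. SYBR Green qPCR ran 95 °C 10 min, then 40 cycles of 95 °C 15 s, 60 °C 30 s, 72 °C 30 s. Expression was normalised to β-Actin by 2−ΔΔCT relative to untreated control. Data are mean ± SEM; Student's t-test, P < 0.05.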

[4] = test system: MCF7 cells; test: Neutral red uptake cytotoxicity assay, MCF7; type: cell-based, human; conditions: for IC50: Homo sapiens, MCF7, 48 h, read-out: IC50 (μM) MCF7; for (SI) MCF7, selectivity index: SI = IC50 MDCK cell/IC50 MCF7 cell
In short: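 Neutral red uptake. Log-phase cells were grown in DMEM with 10% FBS at 37 °C, 5% CO2, at 10^4 cells/well. They were exposed 48 h to 12.5, 25, 50 and 100 μM test compound (DMSO final <0.2%), then given neutral red medium for 2 h and washed with DPBS. Dye was extracted with 1% acetic acid/50% ethanol and read at 450/630 nm. IC50 came from log concentration versus intensity, three runs averaged. SI = MDCK IC50 / MCF7 IC50.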

[5] = test system: IL6; test: qRT-PCR gene expression in MCF7 cells: IL6; type: cell-based, human; conditions: compound at IC50, 48 h, relative to β-Actin, vs control
In short: as §2

[6] = test system: c-MYC; test: qRT-PCR gene expression in MCF7 cells: c-MYC; type: cell-based, human; conditions: compound at IC50, 48 h, relative to β-Actin, vs control
In short: as §2

[7] = test system: S. aureus ATCC 25923; test: Agar well diffusion test; type: cell-based; conditions: AWDT; for Zone of inhibition, inhibition scale: S. aureus ATCC 25923; for Zone of inhibition: S. aureus ATCC 25923, average of triplicate
In short: as §1

[8] = test system: BCL2; test: qRT-PCR gene expression in MCF7 cells: BCL2; type: cell-based, human; conditions: compound at IC50, 48 h, relative to β-Actin, vs control
In short: as §2

[9] = test system: STAT3; test: qRT-PCR gene expression in MCF7 cells: STAT3; type: cell-based, human; conditions: compound at IC50, 48 h, relative to β-Actin, vs control
In short: as §2

[10] = target: STAT3 (Homo sapiens, UniProt P40763); test: STAT3 tyrosine phosphorylation inhibition; type: biochemical; conditions: for IC50: STAT3 phosphorylation IC50 (μM) (mean ± SD), ELISA, eight dilutions 100-0.03 μM
STAT3 (Homo sapiens, UniProt P40763), sequence (P40763 whole entry): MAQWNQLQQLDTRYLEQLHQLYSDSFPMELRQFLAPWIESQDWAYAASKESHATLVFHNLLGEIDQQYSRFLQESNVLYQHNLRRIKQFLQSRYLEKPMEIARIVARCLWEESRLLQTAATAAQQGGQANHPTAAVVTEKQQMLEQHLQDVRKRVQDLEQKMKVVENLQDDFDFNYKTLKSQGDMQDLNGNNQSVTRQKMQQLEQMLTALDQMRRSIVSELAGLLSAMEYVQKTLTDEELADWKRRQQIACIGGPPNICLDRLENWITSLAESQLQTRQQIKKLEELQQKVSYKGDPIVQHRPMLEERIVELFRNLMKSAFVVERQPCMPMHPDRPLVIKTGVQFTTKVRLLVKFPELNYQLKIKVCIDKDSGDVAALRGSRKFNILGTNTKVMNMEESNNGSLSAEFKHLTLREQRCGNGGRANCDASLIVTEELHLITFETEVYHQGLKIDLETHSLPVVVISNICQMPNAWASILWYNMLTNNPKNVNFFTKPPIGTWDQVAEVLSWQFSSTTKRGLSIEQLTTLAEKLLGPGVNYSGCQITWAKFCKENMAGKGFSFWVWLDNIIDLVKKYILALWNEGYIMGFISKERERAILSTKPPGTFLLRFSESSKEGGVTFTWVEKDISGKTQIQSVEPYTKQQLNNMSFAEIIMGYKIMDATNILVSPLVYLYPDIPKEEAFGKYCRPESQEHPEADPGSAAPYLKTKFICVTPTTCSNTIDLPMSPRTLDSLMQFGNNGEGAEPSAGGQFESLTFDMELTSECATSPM

[11] = target: T1, E. coli topoisomerase IV (Escherichia coli, UniProt P20083); test: E. coli topoisomerase IV ATPase assay; type: biochemical
T1 sequence (P20083 whole entry): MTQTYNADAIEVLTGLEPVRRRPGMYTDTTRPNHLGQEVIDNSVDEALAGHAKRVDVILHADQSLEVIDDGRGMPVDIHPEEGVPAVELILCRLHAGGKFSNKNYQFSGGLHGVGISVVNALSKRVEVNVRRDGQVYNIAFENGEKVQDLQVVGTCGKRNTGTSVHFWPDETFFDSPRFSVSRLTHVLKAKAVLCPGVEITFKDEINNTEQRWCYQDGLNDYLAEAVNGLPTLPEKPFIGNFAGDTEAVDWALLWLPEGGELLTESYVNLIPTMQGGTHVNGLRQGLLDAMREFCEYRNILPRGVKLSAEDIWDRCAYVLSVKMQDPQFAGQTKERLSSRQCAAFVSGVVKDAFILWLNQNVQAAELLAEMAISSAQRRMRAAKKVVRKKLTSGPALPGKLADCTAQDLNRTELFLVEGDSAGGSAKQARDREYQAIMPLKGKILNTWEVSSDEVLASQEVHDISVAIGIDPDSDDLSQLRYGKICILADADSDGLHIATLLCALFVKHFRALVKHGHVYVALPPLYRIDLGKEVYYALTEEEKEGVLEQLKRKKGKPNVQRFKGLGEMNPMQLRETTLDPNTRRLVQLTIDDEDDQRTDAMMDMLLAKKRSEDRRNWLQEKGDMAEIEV
T1 sequence (P0AFI2 whole entry partner): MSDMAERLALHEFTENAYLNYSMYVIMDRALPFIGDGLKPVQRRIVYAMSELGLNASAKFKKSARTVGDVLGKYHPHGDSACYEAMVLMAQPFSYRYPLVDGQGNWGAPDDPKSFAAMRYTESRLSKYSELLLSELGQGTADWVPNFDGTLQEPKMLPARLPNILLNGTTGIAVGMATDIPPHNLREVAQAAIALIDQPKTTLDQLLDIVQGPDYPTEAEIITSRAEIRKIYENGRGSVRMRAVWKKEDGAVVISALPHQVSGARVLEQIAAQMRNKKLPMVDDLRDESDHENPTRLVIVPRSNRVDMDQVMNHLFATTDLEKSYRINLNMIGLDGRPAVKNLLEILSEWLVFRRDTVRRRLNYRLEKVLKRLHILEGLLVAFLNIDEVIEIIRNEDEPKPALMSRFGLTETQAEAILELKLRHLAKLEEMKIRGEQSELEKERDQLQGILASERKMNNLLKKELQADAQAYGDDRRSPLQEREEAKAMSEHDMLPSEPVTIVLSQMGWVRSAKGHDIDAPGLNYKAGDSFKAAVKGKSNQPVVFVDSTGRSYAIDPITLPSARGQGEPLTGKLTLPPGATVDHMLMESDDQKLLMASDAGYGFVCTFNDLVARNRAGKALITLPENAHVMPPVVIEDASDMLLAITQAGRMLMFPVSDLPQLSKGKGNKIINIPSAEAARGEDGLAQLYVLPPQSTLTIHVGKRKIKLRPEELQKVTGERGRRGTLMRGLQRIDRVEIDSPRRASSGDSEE

[12] = target: T2, E. coli DNA gyrase (Escherichia coli, UniProt P0AES6); test: E. coli DNA gyrase ATPase assay; type: biochemical
[13] = test system: Cyclin D1; test: qRT-PCR gene expression in MCF7 cells: Cyclin D1; type: cell-based, human; conditions: compound at IC50, 48 h, relative to β-Actin, vs control
In short: as §2

[14] = target: T2, E. coli DNA gyrase; test: E. coli DNA gyrase supercoiling assay; type: biochemical
In short: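 Commercial kit assay of E. coli DNA gyrase supercoiling. Relaxed plasmid DNA is the substrate, and relaxed and supercoiled forms are separated by agarose gel electrophoresis. Test compounds were dissolved in DMSO and added at different concentrations to derive IC50.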

[15] = test system: C. albicans ATCC 10231; test: Minimum inhibitory concentration, C. albicans; type: cell-based; conditions: Candida albicans, ATCC10231, read-out: MIC (mg mL^−1)
In short: (§3)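 MIC was determined by a previously reported method for compounds selected from the well-diffusion screen and is expressed in mg mL−1. […] For C. albicans, 100 μL of negative cells went onto potato dextrose agar at 25 °C/72 h.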

[16] = test system: BAX; test: qRT-PCR gene expression in MCF7 cells: BAX; type: cell-based, human; conditions: compound at IC50, 48 h, relative to β-Actin, vs control
In short: as §2

[17] = test system: E. coli O157 ATCC 700728; test: Minimum inhibitory concentration, E. coli; type: cell-based; conditions: Escherichia coli, ATCC700728, read-out: MIC (mg mL^−1)
In short: as §3

[18] = test system: E. coli O157 ATCC 700728; test: Agar well diffusion test; type: cell-based; conditions: AWDT; for Zone of inhibition: E. coli O157 ATCC 700728, average of triplicate; for Zone of inhibition, inhibition scale: E. coli O157 ATCC 700728
In short: as §1

[19] = target: T1, E. coli topoisomerase IV; test: E. coli topoisomerase IV cleavage assay; type: biochemical

Compound	Zone of inhibition, inhibition scale [1]	Zone of inhibition [1]	Zone of inhibition, inhibition scale [2]	Zone of inhibition [2]	JAK2 gene expression level [3]	IC50 [4]	(SI) MCF7, selectivity index [4]	IL6 gene expression level [5]	c-MYC gene expression level [6]	Zone of inhibition, inhibition scale [7]	Zone of inhibition [7]	BCL2 gene expression level [8]	STAT3 gene expression level [9]	MIC [15]	Zone of inhibition [18]	also measured
CC(=O)c1ccc2cc(S(=O)(=O)Nc3ccccc3)ccc2c1 [Compound 5a, 6-Acetyl-N-phenylnaphthalene-2-sulfonamide]	++ (12–14 mm (++))	12 mm	− (0–6 mm (−))	0 mm	significantly decreased	42.1 µM	2.15	significantly decreased	significantly decreased	− (0–6 mm (−))	0 mm	significantly decreased	significantly decreased			IC50 [10]: 7.87 ± 0.74 µM
CC(=O)c1ccc2cc(S(=O)(=O)Nc3ccc(F)cc3)ccc2c1 [Compound 5b, 6-Acetyl-N-(4-fluorophenyl)naphthalene-2-sulfonamide]	+++ (15–17 mm (+++))	15 mm	− (0–6 mm (−))	0 mm	significant decrease	40.1 µM	2.33	significant decrease	significant decrease	− (0–6 mm (−))	0 mm	significant decrease	significant decrease	10000 µg/mL (≈ 29.1 mM)	15 mm	IC50 [11]: 3.49 µM; IC50 [12]: 3.58 µM; Cyclin D1 gene expression level [13]: significant decrease; IC50 [14]: 20.6 µM; IC50 [10]: 3.59 ± 0.7 µM; Potency as STAT3 inhibitor relative to lead compound I ([10]; higher potency than compound I): approximately 2 fold; BAX gene expression level [16]: significant increase; MIC [17]: 10000 µg/mL (≈ 29.1 mM); IC50 [19]: 15.4 µM; Potency relative to norfloxacin, topoisomerase IV cleavage assay ([19]; E. coli, more potent than norfloxacin): 1.5 fold
CC(=O)c1ccc2cc(S(=O)(=O)Nc3ccccc3Cl)ccc2c1 [Compound 5c, 6-Acetyl-N-(2-chlorophenyl)naphthalene-2-sulfonamide]	+++ (15–17 mm (+++))	16 mm	− (0–6 mm (−))	0 mm						− (0–6 mm (−))	0 mm			20000 µg/mL (≈ 55.6 mM)	12 mm	Zone of inhibition, inhibition scale [18]: ++ (12–14 mm (++))
CC(=O)c1ccc2cc(S(=O)(=O)Nc3cccc(Cl)c3)ccc2c1 [Compound 5d, 6-Acetyl-N-(3-chlorophenyl)naphthalene-2-sulfonamide]	+ (7–11 mm (+))	15 mm	− (0–6 mm (−))	0 mm						− (0–6 mm (−))	0 mm			10000 µg/mL (≈ 27.8 mM)	10 mm	
CC(=O)c1ccc2cc(S(=O)(=O)Nc3ccccc3C)ccc2c1 [Compound 5f, 6-Acetyl-N-(o-tolyl)naphthalene-2-sulfonamide]	+ (7–11 mm (+))	12 mm	− (0–6 mm (−))	0 mm						− (0–6 mm (−))	0 mm				11 mm	
COc1ccc(NS(=O)(=O)c2ccc3cc(C(C)=O)ccc3c2)cc1 [Compound 5g, 6-Acetyl-N-(4-methoxyphenyl)naphthalene-2-sulfonamide]	+ (7–11 mm (+))	10 mm	− (0–6 mm (−))	0 mm						− (0–6 mm (−))	0 mm				12 mm	Zone of inhibition, inhibition scale [18]: ++ (12–14 mm (++))
CC(=O)c1ccc2cc(S(=O)(=O)NCc3ccccc3)ccc2c1 [Compound 5h, 6-Acetyl-N-benzylnaphthalene-2-sulfonamide]	+ (7–11 mm (+))	7 mm	+ (7–11 mm (+))	10 mm						++ (12–14 mm (++))	14 mm				10 mm	
CC(=O)c1ccc2cc(S(=O)(=O)Nc3ccccn3)ccc2c1 [Compound 5i, 6-Acetyl-N-(pyridin-2-yl)naphthalene-2-sulfonamide]	+ (7–11 mm (+))	14 mm	− (0–6 mm (−))	0 mm	significant decrease	41.6 µM	2.13	significant decrease	significant decrease	− (0–6 mm (−))	0 mm	significant decrease	significant decrease	40000 µg/mL (≈ 123 mM)	11 mm	Cyclin D1 gene expression level [13]: significant decrease; IC50 [10]: 8.58 ± 0.9 µM; BAX gene expression level [16]: significant increase
CC(=O)c1ccc2cc(S(=O)(=O)Nc3cccnc3)ccc2c1 [Compound 5j, 6-Acetyl-N-(pyridin-3-yl)naphthalene-2-sulfonamide]	+++ (15–17 mm (+++))	16 mm	+ (7–11 mm (+))	7 mm						− (0–6 mm (−))	0 mm			10000 µg/mL (≈ 30.6 mM)	16 mm	MIC [17]: 20000 µg/mL (≈ 61.3 mM)
COc1cccc2c1C(=O)c1c(O)c3c(c(O)c1C2=O)C[C@@](O)(C(=O)CO)C[C@@H]3O[C@H]1C[C@H](N)[C@H](O)[C@H](C)O1 [Doxorubicin, reference compound]					significantly decreasing	22.8 µM	3.07	significantly decreasing	significantly decreasing			significantly decreasing	significantly decreasing			Cyclin D1 gene expression level [13]: significantly decreasing; BAX gene expression level [16]: significantly raised
CCn1cc(C(=O)O)c(=O)c2cc(F)c(N3CCNCC3)cc21 [Nor, norfloxacin, reference compound]																IC50 [14]: 11.1 µM; IC50 [19]: 25.8 µM
